Assay results from ChEMBL document CHEMBL1914430, “Synthesis of some new 1,3,5-trisubstituted pyrazolines bearing benzene sulfonamide as anticancer and anti-inflammatory agents” (Bioorg Med Chem Lett, 2011).

Experiments:
Format in all cases: functional
[1] = system: Rattus norvegicus; assay: Antiinflammatory activity in Wistar rat assessed as inhibition of carrageenan-induced hind paw edema at 20 mg/kg, po administered 30 mins before carrageenan challenge measured after 3 hrs by plethysmometer
Method in brief: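 Wistar rats of either sex, 150–175 g, fasted 16 h, n = 6 per group. Compound given orally at 20 mg/kg as a suspension in 1% CMC in water (10 mL/kg); controls got vehicle only. After 30 min, 0.1 mL of 1% carrageenan in saline was injected subplantar into the left hind paw. Paw volume was measured by plethysmometer at 0, 3 and 5 h. Inhibition = (1 − Vt/Vc) × 100, reported as mean ± SEM.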

[2] = system: CCRF-CEM; assay: Anticancer activity against human CCRF-CEM cells after 48 hrs
Method in brief: (§1)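 NCI Drug Evaluation Branch 60-cell-line screen across leukemia, melanoma, lung, colon, CNS, ovarian, renal, prostate and breast panels. The incubation period is 48 h. Parameters are derived from dose–response data: GI50 is the concentration giving 50% decrease in net growth, TGI is total growth inhibition, and LC50 is net 50% loss of initial cells. Values beyond the tested range are reported as greater or less than the maximum or minimum concentration.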

[3] = system: HL-60(TB); assay: Anticancer activity against human HL-60(TB) cells after 48 hrs; conditions: HL-60, 48 h
Method in brief: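 NCI 60-cell-line panel protocol: cells exposed to compound for 48 h. Initial one-dose screen at 10⁻⁵ M. GI50 = concentration giving 50% decrease in net cell growth. TGI = concentration giving total growth inhibition. LC50 = concentration giving net 50% loss of initial cells at the end of incubation. A value not reached or exceeded is reported as greater or less than the highest or lowest concentration tested.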

[4] = system: K562; assay: Anticancer activity against human K562 cells after 48 hrs; conditions: K562, 48 h; method in brief: as §1
[5] = system: RPMI-8226; assay: Anticancer activity against human RPMI8226 cells after 48 hrs; conditions: RPMI-8226, 48 h
Method in brief: (§2)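 NCI 60-line panel protocol with a 48 h incubation. Per line: GI50 = concentration giving 50% decrease in net cell growth; TGI = total growth inhibition; LC50 = net 50% loss of initial cells. When the level was not reached or was exceeded, the value is given as greater or less than the highest or lowest concentration tested.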

[6] = system: A549; assay: Anticancer activity against human A549 cells after 48 hrs; conditions: A549, 48 h; method in brief: as §1
[7] = system: EKVX; assay: Anticancer activity against human EKVX cells after 48 hrs; conditions: for CC50: read-out: LC50 (the source's name); method in brief: as §1
[8] = system: NCI-H226; assay: Anticancer activity against human NCI-H226 cells after 48 hrs; conditions: NCI-H226, 48 h; for CC50: read-out: LC50 (the source's name); method in brief: as §2
[9] = system: NCI-H23; assay: Anticancer activity against human NCI-H23 cells after 48 hrs; conditions: NCI-H23, 48 h; method in brief: as §2
[10] = system: COLO 205; assay: Anticancer activity against human COLO205 cells after 48 hrs; conditions: COLO 205, 48 h; method in brief: as §1
[11] = system: HCC 2998; assay: Anticancer activity against human HCC2998 cells after 48 hrs; conditions: HCC 2998, 48 h; method in brief: as §1
[12] = system: HCT-116; assay: Anticancer activity against human HCT116 cells after 48 hrs; conditions: HCT-116, 48 h; for CC50: read-out: LC50 (the source's name); method in brief: as §1
[13] = system: HT-29; assay: Anticancer activity against human HT-29 cells after 48 hrs; conditions: HT-29, 48 h; for CC50: read-out: LC50 (the source's name); method in brief: as §1
[14] = system: SNB-75; assay: Anticancer activity against human SNB75 cells after 48 hrs; conditions: SNB-75, 48 h; for CC50: read-out: LC50 (the source's name); method in brief: as §2
[15] = system: U-251; assay: Anticancer activity against human U251 cells after 48 hrs; conditions: U-251, 48 h; for CC50: read-out: LC50 (the source's name)
Method in brief: (§3)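 NCI ~60 human tumour cell line panel with a 48 h incubation. GI50 is the concentration giving a 50% fall in net growth, TGI gives total growth inhibition, and LC50 gives a net 50% loss of initial cells. An effect not reached or exceeded is reported as greater or less than the highest or lowest concentration tested.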

[16] = system: Malme-3M; assay: Anticancer activity against human MALME-3M cells after 48 hrs; conditions: for CC50: read-out: LC50 (the source's name); method in brief: as §1
[17] = system: M14; assay: Anticancer activity against human M14 cells after 48 hrs; conditions: M14, 48 h; for CC50: read-out: LC50 (the source's name); method in brief: as §1
[18] = system: SK-MEL-2; assay: Anticancer activity against human SK-MEL-2 cells after 48 hrs; conditions: SK-MEL-2, 48 h; method in brief: as §2
[19] = system: SK-MEL-5; assay: Anticancer activity against human SK-MEL-5 cells after 48 hrs; conditions: SK-MEL-5, 48 h; method in brief: as §2
[20] = system: OVCAR-3; assay: Anticancer activity against human OVCAR3 cells after 48 hrs; conditions: OVCAR-3, 48 h; method in brief: as §2
[21] = system: OVCAR-5; assay: Anticancer activity against human OVCAR5 cells after 48 hrs; conditions: OVCAR-5, 48 h; method in brief: as §2
[22] = system: OVCAR-8; assay: Anticancer activity against human OVCAR8 cells after 48 hrs; conditions: OVCAR-8, 48 h; for CC50: read-out: LC50 (the source's name); method in brief: as §2
[23] = system: 786-0; assay: Anticancer activity against human 786-0 cells after 48 hrs; conditions: 786-0, 48 h; for CC50: read-out: LC50 (the source's name); method in brief: as §1
[24] = system: A498; assay: Anticancer activity against human A498 cells after 48 hrs; conditions: A498, 48 h; for CC50: read-out: LC50 (the source's name); method in brief: as §1
[25] = system: UO-31; assay: Anticancer activity against human UO31 cells after 48 hrs; conditions: UO-31, 48 h; for CC50: read-out: LC50 (the source's name); method in brief: as §3
[26] = Anticancer activity against human Hs 578T cells after 48 hrs; conditions: for CC50: read-out: LC50 (the source's name); method in brief: as §1
[27] = system: MDA-MB-468; assay: Anticancer activity against human MDA-MB-468 cells after 48 hrs; conditions: MDA-MB-468, 48 h; for CC50: read-out: LC50 (the source's name); method in brief: as §1

Compound: Cc1cc(O)c(C2=NN(c3ccc(S(N)(=O)=O)cc3)C(/C=C/c3ccccc3)C2)cc1Cl (stereo unspecified)
- inhibition in vivo at 20 mg/kg [1]: 78.9%
- GI50 [2]: 17.7 µM
- LC50 (concentration causing net 50% loss of initial cells) [2]: > 100 µM
- TGI [2]: 50 µM
- GI50 [3]: 68.3 µM
- LC50 [3]: > 100 µM
- TGI [3]: 100 µM
- GI50 [4]: 11.6 µM
- LC50 (concentration killing 50% of initial cells) [4]: > 100 µM
- TGI [4]: 87.5 µM
- GI50 [5]: 4.95 µM
- LC50 (concentration for net 50% loss of initial cells) [5]: 0.575 µM
- TGI [5]: 20.6 µM
- GI50 [6]: 11 µM
- LC50 (net 50% loss of initial cells) [6]: 86 µM
- TGI [6]: 30.8 µM
- GI50 [7]: 14.2 µM
- TGI [7]: 35.3 µM
- CC50 [7]: 87.4 µM
- GI50 [8]: 5.21 µM
- TGI [8]: 19.2 µM
- CC50 [8]: 51.8 µM
- GI50 [9]: 1.68 µM
- LC50 (concentration killing 50% of initial cells) [9]: 35.4 µM
- TGI [9]: 12.5 µM
- GI50 [10]: 10.4 µM
- LC50 (concentration giving net 50% loss of initial cells) [10]: 47 µM
- TGI [10]: 22.1 µM
- GI50 [11]: 9.89 µM
- LC50 (net 50% loss of initial cells) [11]: 92.5 µM
- TGI [11]: 30.3 µM
- GI50 [12]: 2.4 µM
- TGI [12]: 14.6 µM
- CC50 [12]: 38.2 µM
- GI50 [13]: 3.73 µM
- TGI [13]: 14.7 µM
- CC50 [13]: 38.3 µM
- GI50 [14]: 3.39 µM
- TGI [14]: 16.1 µM
- CC50 [14]: 44.4 µM
- GI50 [15]: 3.79 µM
- TGI [15]: 15.6 µM
- CC50 [15]: 39.5 µM
- GI50 [16]: 3.01 µM
- TGI [16]: 17.4 µM
- CC50 [16]: 51.9 µM
- GI50 [17]: 6.16 µM
- TGI [17]: 19.3 µM
- CC50 [17]: 44.2 µM
- GI50 [18]: 16.8 µM
- LC50 [18]: > 100 µM
- TGI [18]: 58.2 µM
- GI50 [19]: 4.23 µM
- LC50 [19]: 40.5 µM
- TGI [19]: 16.4 µM
- GI50 [20]: 11.5 µM
- LC50 (concentration giving 50% net loss of initial cells) [20]: 70.2 µM
- TGI [20]: 28.4 µM
- GI50 [21]: 3.18 µM
- LC50 [21]: 38.3 µM
- TGI [21]: 14.7 µM
- GI50 [22]: 3.03 µM
- TGI [22]: 20.2 µM
- CC50 [22]: 91.7 µM
- GI50 [23]: 4.09 µM
- TGI [23]: 12.5 µM
- CC50 [23]: 35.3 µM
- GI50 [24]: 14.9 µM
- TGI [24]: 42.4 µM
- CC50 [24]: > 100 µM
- GI50 [25]: 15.2 µM
- TGI [25]: 34.9 µM
- CC50 [25]: 79.9 µM
- GI50 [26]: 12.3 µM
- TGI [26]: 49.7 µM
- CC50 [26]: > 100 µM
- GI50 [27]: 3.94 µM
- TGI [27]: 13.8 µM
- CC50 [27]: 37.2 µM

Compound: Cc1cc(O)c(C2=NN(c3ccc(S(N)(=O)=O)cc3)C(c3ccccc3Cl)C2)cc1Cl (stereo unspecified)
- inhibition in vivo at 20 mg/kg [1]: 55.3%
- GI50 [2]: 4.81 µM
- LC50 (concentration causing net 50% loss of initial cells) [2]: > 100 µM
- TGI [2]: > 100 µM
- GI50 [3]: 3.44 µM
- LC50 [3]: > 100 µM
- TGI [3]: 100 µM
- GI50 [4]: 3.26 µM
- LC50 (concentration killing 50% of initial cells) [4]: > 100 µM
- GI50 [5]: 2.97 µM
- LC50 (concentration for net 50% loss of initial cells) [5]: > 100 µM
- TGI [5]: 8.35 µM
- GI50 [6]: 3.82 µM
- LC50 (net 50% loss of initial cells) [6]: > 100 µM
- TGI [6]: 19.3 µM
- GI50 [7]: 1.95 µM
- TGI [7]: 4.6 µM
- CC50 [7]: > 100 µM
- GI50 [8]: 3.03 µM
- TGI [8]: 9.44 µM
- CC50 [8]: > 100 µM
- GI50 [9]: 1.79 µM
- LC50 (concentration killing 50% of initial cells) [9]: 7.13 µM
- TGI [9]: 3.58 µM
- GI50 [10]: 1.81 µM
- LC50 (concentration giving net 50% loss of initial cells) [10]: 6.03 µM
- TGI [10]: 3.31 µM
- GI50 [11]: 2.1 µM
- LC50 (net 50% loss of initial cells) [11]: 7.3 µM
- TGI [11]: 3.91 µM
- GI50 [12]: 1.76 µM
- TGI [12]: 3.15 µM
- CC50 [12]: 5.61 µM
- GI50 [13]: 1.92 µM
- TGI [13]: 3.63 µM
- CC50 [13]: 6.83 µM
- GI50 [14]: 2.23 µM
- TGI [14]: 8.83 µM
- CC50 [14]: 63.6 µM
- GI50 [15]: 2.25 µM
- TGI [15]: 5.02 µM
- CC50 [15]: 36.9 µM
- GI50 [16]: 2.62 µM
- TGI [16]: 6.46 µM
- CC50 [16]: > 100 µM
- GI50 [17]: 1.85 µM
- TGI [17]: 3.43 µM
- CC50 [17]: 6.39 µM
- GI50 [18]: 11.9 µM
- LC50 [18]: 81.1 µM
- TGI [18]: 31 µM
- GI50 [19]: 3.85 µM
- LC50 [19]: 36 µM
- TGI [19]: 12.3 µM
- GI50 [20]: 1.89 µM
- LC50 (concentration giving 50% net loss of initial cells) [20]: 6.77 µM
- TGI [20]: 3.58 µM
- GI50 [21]: 1.74 µM
- LC50 [21]: 6.23 µM
- TGI [21]: 3.3 µM
- GI50 [22]: 2.94 µM
- TGI [22]: 11.2 µM
- CC50 [22]: > 100 µM
- GI50 [23]: 2.25 µM
- TGI [23]: 4.52 µM
- CC50 [23]: 9.1 µM
- GI50 [24]: 5.01 µM
- TGI [24]: 20.5 µM
- CC50 [24]: 61.4 µM
- GI50 [25]: 2.66 µM
- TGI [25]: 16.2 µM
- CC50 [25]: 48 µM
- GI50 [26]: 3.28 µM
- CC50 [26]: > 100 µM
- GI50 [27]: 2.22 µM
- TGI [27]: 4.74 µM
- CC50 [27]: > 100 µM
